We go through eleven molecules from ChEMBL document CHEMBL1140168, “Phthalides from Pittosporum illicioides var. illicioides with inhibitory activity on superoxide generation and elastase release by neutrophils” (J Nat Prod, 2008).

By IC50 is commonly meant the concentration at which inhibition is half-maximal.

Structures are written as SMILES. Some results are limits rather than exact numbers.

Assay [1] can be described thus: Antiinflammatory activity in human neutrophils assessed as inhibition of fMLP/Cytochalasin B-induced elastase release. It is filed as functional, cell-based. The note with it: Neutrophil. The method, boiled down: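 Elastase release (azurophilic degranulation) was measured in donor neutrophils (6 × 10^5/mL) with MeO-Suc-Ala-Ala-Pro-Val-p-nitroanilide substrate at 100 µM. Cells were equilibrated 2 min at 37 °C, then pretreated with compound for 5 min. Stimulation was with fMLP 100 nM plus cytochalasin B 0.5 µg/mL, and A405 was monitored continuously. IC50 came from concentration-dependent inhibition.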

Assay [2] in a line: Antiinflammatory activity in human neutrophils assessed as inhibition of fMLP/cytochalasin B-induced superoxide radical anion generation. The assay is classed as functional, cell-based. The note with it: Neutrophil. The essentials: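 Neutrophils from healthy adult donors were isolated by dextran sedimentation, Ficoll Hypaque centrifugation and hypotonic RBC lysis, then kept in Ca2+-free HBSS pH 7.4 at 4 °C. Cells with 0.5 mg/mL ferricytochrome c and 1 mM Ca2+ were equilibrated 2 min at 37 °C and given compound for 5 min. CB 1 µg/mL was added 3 min before 100 nM fMLP (10 min). SOD-inhibitable A550 was read continuously.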

Turning to `O=S(=O)(F)Cc1ccccc1` [PHENYLMETHYLSULFONYLFLUORIDE], in assay [1], the IC50 is 202 µM.
On to `c1ccc2c(c1)[I+]c1ccccc1-2` [DIPHENYLENEIODONIUM], for which the IC50 in assay [2] is 1.7 µM.
For the molecule `CC[C@@H]1OC(=O)c2c1cc(OC)c(OC)c2OC`, the figures for the half-inhibitory concentration (IC50) in assay [1] and in assay [2] were above 50 µM and 17.6 µM, respectively.
For the molecule `CC[C@@H]1OC(=O)c2c1cc(OC)c(OC)c2O`, the IC50 in assay [1] is above 50 µM; in assay [2], 13.7 µM.
For `C/C=C1\OC(=O)c2c1ccc(OC)c2OC` the same measures were 33.9 µM and above 50 µM.
`C/C=C1\OC(=O)c2c1ccc(OC)c2O`: the values for the IC50 in assay [1] and in assay [2] were 38.6 µM and 45.3 µM, respectively.
Turning to `CC[C@H]1OC(=O)c2c1ccc(OC)c2O`, the results for the IC50 in assay [1] and in assay [2] were above 50 µM and 21.2 µM, respectively.
Taken in the same sequence, the figures for `COc1cc2ccc(=O)oc2cc1OC` [SCOPARONE] were above 50 µM and 41.4 µM.
Taken in the same sequence, the figures for `CC[C@@H]1OC(=O)c2c1ccc(OC)c2O` were above 50 µM and 29.8 µM.
Consider `COc1cc2ccc(=O)oc2c(OC)c1OC` [FRAXIDIN METHYL ETHER], for which the results for the IC50 in assay [1] and in assay [2] were above 50 µM and 48.6 µM, respectively.
Taken in the same sequence, the figures for `COc1cc([C@@H]2OC[C@@H]3[C@H]2CO[C@H]3c2cc(OC)c(O)c(OC)c2)cc(OC)c1O` were above 50 µM and 40.2 µM.
